Experimental data as given in ChEMBL document CHEMBL1122655, “Gamma-aminobutyric acid esters. 1. Synthesis, brain uptake, and pharmacological studies of aliphatic and steroid esters of gamma-aminobutyric acid” (J Med Chem, 1984).
Where “and” joins values, the source holds several entries; their conditions need not be identical. Equal entries are not always repeated.

What was measured:
[1] = Partition coefficient in 1-octanol/water system; assay type: physicochemical
Summary of the method: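 1-Octanol/water partition coefficient determined with the U-14C-labeled esters, read by radioactivity.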

Mus musculus [2] = assay: Evaluation of General motor activity in mouse 60 mins postinjection (ip) of 16 mg/kg; assay type: functional
Summary of the method: (§1)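 Male BALB-c mice (18-24 g) given compound ip in 25% propylene glycol/water. Each was monitored singly for 60 min in an electronic activity monitor. Cumulative activity was expressed as % of vehicle control; mean ± SEM, n = 6, t test.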

Mus musculus [3] = assay: Brain penetration index is the ratio of the uptake in brain/liver X 100, 5 min after sc administration of 41 mg/kg of the [14C]-compound.; assay type: functional; settings: route subcutaneous
Summary of the method: (§2)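 [14C]-labeled ester injected sc into mice in 0.5 mL of 25% propylene glycol in water, killed at 5 min. Brain and liver were weighed and homogenized in SDS/6 M urea/EDTA phosphate solvent, pH 7.4, then counted by liquid scintillation. BPI = [brain]/[liver] × 100. Means ± SEM, n = 3.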

Mus musculus [4] = assay: Uptake of the [14C]-compound in mouse liver 5 minutes after sc administration of 41 mg/kg.; assay type: functional; settings: route subcutaneous
Summary of the method: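 Mice were given the 14C-labeled compound sc in 25% propylene glycol in water and killed at 5 min. Liver was removed, weighed and homogenized in 1% SDS in 6 M urea with 19 mM EDTA and 0.03 M phosphate, pH 7.4. Homogenate aliquots were counted by liquid scintillation, and uptake per gram of tissue was calculated. Mean ± SEM, n = 3.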

Mus musculus [5] = assay: Uptake of the [14C]-compound in mouse brain 15 minutes after sc administration of 41 mg/kg.; assay type: functional; settings: route subcutaneous
Summary of the method: (§3)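 [14C]-labeled ester injected sc into mice in 25% propylene glycol/water. At the stated time, brain and liver were homogenized in SDS/urea/EDTA phosphate solvent, pH 7.4, and counted by liquid scintillation. Uptake was calculated per gram tissue (nmol/g).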

Mus musculus [6] = assay: Uptake of the [14C]-compound in mouse brain 5 minutes after sc administration of 41 mg/kg.; assay type: functional; settings: route subcutaneous; summary of the method: as §3
Mus musculus [7] = assay: Uptake of the [14C]-compound in mouse liver 15 minutes after sc administration of 24 mg/kg.; assay type: functional; settings: route subcutaneous, in the assay text read “mouse brain” for “mouse liver”; summary of the method: as §3
Mus musculus [8] = assay: Anticonvulsant activity is the ability to delay the onset of bicuculline induced seizures in mouse at 24 hr after pretreament with compound (16 mg/kg, ip); assay type: functional
Summary of the method: (§4)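 Mice given test article ip 24 h before bicuculline (0.3 mg/kg sc). Latency to onset of generalized tonic-clonic seizures was recorded in seconds and expressed as % of saline control. Means ± SEM, n ≥ 6 per group.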

Mus musculus [9] = assay: Anticonvulsant activity is the ability to increase the survival time of mouse ssubjected to bicuculline induced seizures at 24 hr after pretreament with compound (16 mg/kg, ip); assay type: functional
Rattus norvegicus [10] = organism: Rattus norvegicus; assay: Enzymatic hydrolysis of cholesteryl [14C]-compound by Rat Brain Homogenate at 10 min; assay type: functional
Summary of the method: (§5)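 Cholesteryl-[14C]GABA ester (3 mg/mL) incubated at 37 °C with rat brain homogenate 10,000g supernatant (S1; 0.8 mg/mL protein). Aliquots were quenched with ethanol and run on silica TLC (CHCl3/MeOH/HOAc 18:6:1) to quantify unreacted substrate (nmol). Control was the initial substrate amount.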

Mus musculus [11] = assay: Anticonvulsant activity is the ability to delay the onset of bicuculline induced seizures in mouse at 24 hr after pretreament with compound (3 mg/kg, ip); assay type: functional; summary of the method: as §4
Rattus norvegicus [12] = organism: Rattus norvegicus; assay: Enzymatic hydrolysis of cholesteryl [14C]-compound by Rat Brain Homogenate at 60 min; assay type: functional; summary of the method: as §5
Mus musculus [13] = assay: Uptake of the [14C]-compound in mouse brain 5 minutes after sc administration of 24 mg/kg.; assay type: functional; settings: route subcutaneous; summary of the method: as §3
Rattus norvegicus [14] = organism: Rattus norvegicus; assay: Enzymatic hydrolysis of cholesteryl [14C]-compound by Rat Brain Homogenate at 30 min; assay type: functional; summary of the method: as §5
Mus musculus [15] = assay: Anticonvulsant activity is the ability to delay the onset of bicuculline induced seizures in mouse at 24 hr after pretreament with compound (84 mg/kg, ip); assay type: functional; summary of the method: as §4
Mus musculus [16] = assay: Uptake of the [14C]-compound in mouse liver 5 minutes after sc administration of 24 mg/kg.; assay type: functional; settings: route subcutaneous; summary of the method: as §3
Mus musculus [17] = assay: Uptake of the [14C]-compound in mouse liver 60 minutes after sc administration of 24 mg/kg.; assay type: functional; settings: route subcutaneous, in the assay text read “mouse brain” for “mouse liver”
[18] = target: GABA-A receptor; anion channel; assay: Inhibition of [3H]GABA binding to synaptic membranes from rat cerebellum; assay type: tissue-based
Summary of the method: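 [3H]GABA (15 nM) binding to rat cerebellum synaptic membranes. At least two concentrations above and below IC50, each at least in triplicate. IC50 was obtained by fitting linearized transformations of the data.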

Mus musculus [19] = assay: Anticonvulsant activity is the ability to increase the survival time of mouse ssubjected to bicuculline induced seizures at 24 hr after pretreament with compound (3 mg/kg, ip); assay type: functional
Mus musculus [20] = assay: Anticonvulsant activity is the ability to increase the survival time of mouse ssubjected to bicuculline induced seizures at 24 hr after pretreament with compound (30 mg/kg, ip); assay type: functional
Mus musculus [21] = assay: Uptake of the [14C]-compound in mouse liver 180 min after sc administration of 24 mg/kg.; assay type: functional; settings: route subcutaneous, in the assay text read “mouse brain” for “mouse liver”; summary of the method: as §3
Mus musculus [22] = assay: Anticonvulsant activity is the ability to delay the onset of bicuculline induced seizures in mouse at 24 hr after pretreament with compound (30 mg/kg, ip); assay type: functional; summary of the method: as §4
Mus musculus [23] = assay: Evaluation of General motor activity in mouse 60 mins postinjection (ip) of 3 mg/kg; assay type: functional; summary of the method: as §1
Mus musculus [24] = assay: Evaluation of General motor activity in mouse 60 mins postinjection (ip) of 10 mg/kg; assay type: functional; summary of the method: as §1
Mus musculus [25] = assay: Brain penetration index is the ratio of the uptake in brain/liver X 100, 5 min after sc administration of 24 mg/kg of the [14C]-compound.; assay type: functional; settings: route subcutaneous; summary of the method: as §2
Mus musculus [26] = assay: Evaluation of General motor activity in mouse 60 mins postinjection (ip) of 33 mg/kg*; assay type: functional; summary of the method: as §1

C[C@@H]1CC2C3CCC4=CC(=O)C=CC4(C)C3(F)C(O)CC2(C)C1(O)C(=O)COC(=O)CCCN (some centres not stated)
K [1]: 0.9
Motor activity (Mus musculus [2]): 94
Brain penetration index (Mus musculus [3]): 81%
Liver concentration (Mus musculus [4]): 10.8 nmol/g
Brain concentration (Mus musculus [5]): 21.5 nmol/g
Brain concentration (Mus musculus [6]): 8.7 nmol/g

CC(C)CCCC(C)C1CCC2C3CC=C4CC(OC(=O)CCCN)CCC4(C)C3CCC12C (configuration not stated)
K [1]: 110
Brain concentration (Mus musculus [7]): 0.67 nmol/g
Onset seizure (Mus musculus [8]): 129
Survival time (Mus musculus [9]): 101 and 109
Amount of unreacted substrate (Rattus norvegicus [10]): 53
Onset seizure (Mus musculus [11]): 120
Amount of unreacted substrate (Rattus norvegicus [12]): 34.5
Brain concentration (Mus musculus [13]): 0.17 nmol/g
Amount of unreacted substrate (Rattus norvegicus [14]): 43.5
Onset seizure (Mus musculus [15]): 137
Liver concentration (Mus musculus [16]): 0.69 nmol/g
Brain concentration (Mus musculus [17]): 0.79 nmol/g
IC50 [18]: 10 µM
Survival time (Mus musculus [19]): 95
Survival time (Mus musculus [20]): 104
Brain concentration (Mus musculus [21]): 0.6 nmol/g
Onset seizure (Mus musculus [22]): 130
Motor activity (Mus musculus [23]): 67
Motor activity (Mus musculus [24]): 49
Brain penetration index (Mus musculus [25]): 25%
Motor activity (Mus musculus [26]): 15
